The values below come from ChEMBL document CHEMBL3046951, “Volatile constituents from the leaves of Callicarpa japonica Thunb. and their antibacterial activities” (2004).

Assay [1] deals with Bacillus cereus. Description: Antimicrobial activity against Bacillus cereus ATCC 11778 assessed as growth inhibition rate at 3.64 mg/l after 72 hr by spectrophotometry. Particulars: ATCC 11778, 72 h, read-out: GI. The format is functional. A digest of the protocol: (§1)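 Pure volatile compounds (purity >95%; one at 90%) were tested against B. cereus ATCC 11778. The strain was grown at 30 °C in nutrient broth for 24 h, then subcultured for 18 h. Optical density was read in a Bioscreen C every 24 h for 72 h, with 10% Tween 80 as the control.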

The test system of assay [2] is Escherichia coli. Kind of assay: Antimicrobial activity against Escherichia coli O157:H7 ATCC 43894 assessed as growth inhibition rate at 3.64 mg/l after 72 hr by spectrophotometry. The format is functional. Particulars: O157:H7 ATCC 43894, 72 h, read-out: GI.
For assay [3], the system named is Listeria monocytogenes. Kind of assay: Antimicrobial activity against Listeria monocytogenes ATCC 19111 assessed as growth inhibition rate at 3.64 mg/l after 72 hr by spectrophotometry. Particulars: ATCC 19111, 72 h, read-out: GI. The format is functional. A digest of the protocol:
(§2)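 L. monocytogenes was grown at 30 °C in tryptic soy broth, subcultured for 18 h, and exposed to pure volatile compounds (>95% purity). Growth was followed by Bioscreen C optical density every 24 h for 72 h against a 10% Tween 80 control.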

For assay [4], the system named is Vibrio parahaemolyticus. Description: Antimicrobial activity against Vibrio parahaemolyticus ATCC 33844 assessed as growth inhibition rate at 3.64 mg/l after 72 hr by spectrophotometry. The format is functional. Particulars: ATCC 33844, 72 h, read-out: GI.
Assay [5] concerns Salmonella typhimurium. Kind of assay: Antimicrobial activity against Salmonella enterica subsp. enterica serovar Typhimurium ATCC 14028 assessed as growth inhibition rate at 3.64 mg/l after 72 hr by spectrophotometry. The format is functional. Particulars: ATCC 14028, 72 h, read-out: GI. The method in brief:
(§3)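 Salmonella Typhimurium ATCC 14028 grown in nutrient broth at 30 °C, precultured 24 h, then subcultured 1:100 for 18 h before testing. Single volatile compounds (>95% pure) were added. OD was read every 24 h over 72 h in a Bioscreen C, with 10% Tween 80 as the comparison control.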

Assay [6] has as its system Staphylococcus aureus. Description: Antimicrobial activity against Staphylococcus aureus ATCC 25923 assessed as growth inhibition rate at 3.64 mg/l after 72 hr by spectrophotometry. The format is functional. Particulars: ATCC 25923, 72 h, read-out: GI.
Assay [7] deals with Listeria monocytogenes. Kind of assay: Antimicrobial activity against Listeria monocytogenes ATCC 19111 assessed as growth inhibition rate at 4.44 mg/l after 72 hr by spectrophotometry. The format is functional. Particulars: ATCC 19111, 72 h, read-out: GI. The method in brief:
as §2

Assay [8] concerns Staphylococcus aureus. Description: Antimicrobial activity against Staphylococcus aureus ATCC 25923 assessed as growth inhibition rate at 4.44 mg/l after 72 hr by spectrophotometry. Particulars: ATCC 25923, 72 h, read-out: GI. The format is functional.
Assay [9] relates to Escherichia coli. Kind of assay: Antimicrobial activity against Escherichia coli O157:H7 ATCC 43894 assessed as growth inhibition rate at 4.44 mg/l after 72 hr by spectrophotometry. The format is functional. Particulars: O157:H7 ATCC 43894, 72 h, read-out: GI.
For assay [10], the system named is Vibrio parahaemolyticus. Kind of assay: Antimicrobial activity against Vibrio parahaemolyticus ATCC 33844 assessed as growth inhibition rate at 4.44 mg/l after 72 hr by spectrophotometry. The format is functional. Particulars: ATCC 33844, 72 h, read-out: GI.
Assay [11] deals with Salmonella typhimurium. Kind of assay: Antimicrobial activity against Salmonella enterica subsp. enterica serovar Typhimurium ATCC 14028 assessed as growth inhibition rate at 4.44 mg/l after 72 hr by spectrophotometry. The format is functional. Particulars: ATCC 14028, 72 h, read-out: GI. The method in brief:
as §3

Assay [12] deals with Bacillus cereus. Kind of assay: Antimicrobial activity against Bacillus cereus ATCC 11778 assessed as growth inhibition rate at 4.44 mg/l after 72 hr by spectrophotometry. The format is functional. Particulars: ATCC 11778, 72 h, read-out: GI. A digest of the protocol: as §1
The subject of assay [13] is Vibrio parahaemolyticus. Kind of assay: microbe, parasite or virus in culture. Particulars: ATCC 33844, 72 h, read-out: GI.
The subject of assay [14] is Staphylococcus aureus. Description: microbe, parasite or virus in culture. Particulars: ATCC 25923, 72 h, read-out: GI.
The test system of assay [15] is Listeria monocytogenes. Description: microbe, parasite or virus in culture. Particulars: ATCC 19111, 72 h, read-out: GI.
The test system of assay [16] is Escherichia coli. Description: microbe, parasite or virus in culture. Particulars: O157:H7 ATCC 43894, 72 h, read-out: GI.
In assay [17] the test system is Bacillus cereus. Description: microbe, parasite or virus in culture. Particulars: ATCC 11778, 72 h, read-out: GI.
Assay [18] relates to Salmonella typhimurium. Description: microbe, parasite or virus in culture. Particulars: Salmonella enterica, ATCC 14028, 72 h, read-out: GI.
In assay [19] the test system is Bacillus cereus. Description: Antimicrobial activity against Bacillus cereus ATCC 11778 assessed as growth inhibition rate at 1.44 mg/l after 72 hr by spectrophotometry. The format is functional. Particulars: ATCC 11778, 72 h, read-out: GI. The method in brief:
as §1

The test system of assay [20] is Staphylococcus aureus. Description: Antimicrobial activity against Staphylococcus aureus ATCC 25923 assessed as growth inhibition rate at 1.44 mg/l after 72 hr by spectrophotometry. The format is functional. Particulars: ATCC 25923, 72 h, read-out: GI.
In assay [21] the test system is Salmonella typhimurium. Kind of assay: Antimicrobial activity against Salmonella enterica subsp. enterica serovar Typhimurium ATCC 14028 assessed as growth inhibition rate at 1.44 mg/l after 72 hr by spectrophotometry. The format is functional. Particulars: ATCC 14028, 72 h, read-out: GI. A digest of the protocol:
as §3

For assay [22], the system named is Escherichia coli. Description: Antimicrobial activity against Escherichia coli O157:H7 ATCC 43894 assessed as growth inhibition rate at 1.44 mg/l after 72 hr by spectrophotometry. The format is functional. Particulars: O157:H7 ATCC 43894, 72 h, read-out: GI.
Assay [23] concerns Vibrio parahaemolyticus. Kind of assay: Antimicrobial activity against Vibrio parahaemolyticus ATCC 33844 assessed as growth inhibition rate at 1.44 mg/l after 72 hr by spectrophotometry. The format is functional. Particulars: ATCC 33844, 72 h, read-out: GI.
For assay [24], the system named is Listeria monocytogenes. Kind of assay: Antimicrobial activity against Listeria monocytogenes ATCC 19111 assessed as growth inhibition rate at 1.44 mg/l after 72 hr by spectrophotometry. The format is functional. Particulars: ATCC 19111, 72 h, read-out: GI. The method in brief:
as §2

Assay [25] has as its system Bacillus cereus. Kind of assay: Antimicrobial activity against Bacillus cereus ATCC 11778 assessed as growth inhibition rate at 2.36 mg/l after 72 hr by spectrophotometry. The format is functional. Particulars: ATCC 11778, 72 h, read-out: GI. The method in brief: as §1
The subject of assay [26] is Escherichia coli. Kind of assay: Antimicrobial activity against Escherichia coli O157:H7 ATCC 43894 assessed as growth inhibition rate at 2.36 mg/l after 72 hr by spectrophotometry. The format is functional. Particulars: O157:H7 ATCC 43894, 72 h, read-out: GI.
The subject of assay [27] is Listeria monocytogenes. Description: Antimicrobial activity against Listeria monocytogenes ATCC 19111 assessed as growth inhibition rate at 2.36 mg/l after 72 hr by spectrophotometry. The format is functional. Particulars: ATCC 19111, 72 h, read-out: GI. A digest of the protocol: as §2
Assay [28] has as its system Vibrio parahaemolyticus. Kind of assay: Antimicrobial activity against Vibrio parahaemolyticus ATCC 33844 assessed as growth inhibition rate at 2.36 mg/l after 72 hr by spectrophotometry. The format is functional. Particulars: ATCC 33844, 72 h, read-out: GI.
Assay [29] deals with Staphylococcus aureus. Description: Antimicrobial activity against Staphylococcus aureus ATCC 25923 assessed as growth inhibition rate at 2.36 mg/l after 72 hr by spectrophotometry. Particulars: ATCC 25923, 72 h, read-out: GI. The format is functional.
Assay [30] deals with Salmonella typhimurium. Description: Antimicrobial activity against Salmonella enterica subsp. enterica serovar Typhimurium ATCC 14028 assessed as growth inhibition rate at 2.36 mg/l after 72 hr by spectrophotometry. The format is functional. Particulars: ATCC 14028, 72 h, read-out: GI. A digest of the protocol:
as §3

SMILES strings stand for the structures.

For the compound `CCc1ccco1`, the inhibition of growth at 3.64 µg/mL in the assay on Bacillus cereus [1] was determined as 0%; in the assay on Escherichia coli [2], 0%; in the assay on Listeria monocytogenes [3], 0%; in the assay on Vibrio parahaemolyticus [4], 2.3%; with Salmonella typhimurium [5], 1.6%; in the assay with Staphylococcus aureus [6] it was 4.3%.

With `CC1=CC[C@@H]2C[C@H]1C2(C)C` [1R-(+)-ALPHA-PINENE], the inhibition of growth at 4.44 µg/mL in the assay on Listeria monocytogenes [7] was determined as 0%; in the assay with Staphylococcus aureus [8], 20.8%; in the assay on Escherichia coli [9], 0%; in the assay on Vibrio parahaemolyticus [10], 10.7%; in the assay on Salmonella typhimurium [11] it was 5.2%; in the assay on Bacillus cereus [12], 0%.

Consider `CCO` [ALCOHOL], for which the inhibition of growth at 104.72 µg/mL was found to be 3.9% in the assay with Vibrio parahaemolyticus [13]; 3.2% in the assay with Staphylococcus aureus [14]; 0% in the assay on Listeria monocytogenes [15]; 2% with Escherichia coli [16]; 0% in the assay with Bacillus cereus [17]; 3.4% with Salmonella typhimurium [18].

`CCOC(C)=O` [ETHYL ACETATE]: the inhibition of growth at 1.44 µg/mL in the assay on Bacillus cereus [19] amounted to 0%; in the assay with Staphylococcus aureus [20], 6.6%; with Salmonella typhimurium [21], 9.3%; with Escherichia coli [22], 0%; in the assay with Vibrio parahaemolyticus [23], 4.5%; in the assay with Listeria monocytogenes [24] it was 0%.

Turning to `CCCCC=O` [PENTANAL], the inhibition of growth at 2.36 µg/mL with Bacillus cereus [25] came out at 11.3%; with Escherichia coli [26] it was 0%; with Listeria monocytogenes [27], 0%; in the assay on Vibrio parahaemolyticus [28] it was 0%; in the assay on Staphylococcus aureus [29], 6.3%; in the assay on Salmonella typhimurium [30], 4.2%.
